Experimental data from the EternaBench riboswitch data.

Test system: MS2 coat protein
Test: apparent Kd, MS2 coat protein; higher = weaker binding; RNA-MaP array; FMN 200 µM where present
How it was run: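 SNAP-549-labelled MS2 coat protein, doubled from 0.7 or 1.5 nM to 3 µM, was titrated over designs transcribed by stalled E. coli RNA polymerase on Illumina sequencing-chip clusters. Titrations were run without and then with constant ligand in 100 mM Tris-HCl pH 7.5, 80 mM KCl, 4 mM MgCl2, BSA, DTT, yeast tRNA and Tween-20. The apparent Kd is the median of filtered per-cluster fits to green signal normalised to red-channel RNA signal and control-cluster median Fmax.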

[1] = designed as: OFF switch for flavin mononucleotide, no ligand
[2] = ligand present: flavin mononucleotide, designed as: OFF switch for flavin mononucleotide
[3] = designed as: ON switch for flavin mononucleotide, no ligand
[4] = ligand present: flavin mononucleotide, designed as: ON switch for flavin mononucleotide

Sequence | apparent Kd [1] [nM] | apparent Kd [2] [nM] | apparent Kd [3] [nM] | apparent Kd [4] [nM]
UGCUGUGUCAGAGGAUAUACUCUAAUAAUCCAUUGCAAAUAGCGAUGGACAUGAGGAUCACCCAUGUAGAAGGCUGUCACAGCA | 73.6 | 140 |  | 
AUAUUGUGAGGAUAUCCAAUAUAUGACAUGAGGAUCACCCAUGUUUCCACUCGUACCUCCGGAGAAGGCACUUAUA | 24.3 | 22.8 |  | 
UUCAUGUGAGGAUAUAGUACUCUUUCUAUUAUUAUUGAGUAUUAGAAGGCACAUGAGGAUCACCCAUGUAGUAC | 30.7 | 16.4 |  | 
UAUUGAUAAUAUUUUAACAUGAGGAUCACCCAUGUCGCUAGACAGGAUAUAUUUUAUUUGUUUAAGUAGAAGGGUCGUAGAUUU |  |  | 200 | 152
AGAAAGGAAGGAUAUACAAGAAAGCUGGGCAACGUCUCAGAACAUGAGGAUCACCCAUGUAGAAGGUCCAGGAA | 25.2 | 34.3 |  | 
UAGGACGAACAGUGCCGUGGAACGAAGGAUAUACAGGGACGUCGGCUCACAUGAGGAUCACCCAUGUAGAAGGUCGACACGCGC | 8.91 | 48.3 |  | 
AUCAGCUCGUCAGGAUAUACGUCACUGUGUCAGCAGUGUGGUAAGAUCACAUGAGGAUCACCCAUGUAGAAGGGACGAGCUGAU | 12.9 | 235 |  | 
GUAUUUAGAUAAGGAUAUAAGUCUAGGACAUGAGGAUCACCCAUGUGUGUCUUAGAAGGUAUUUGGGUAAUACUGUUACAGUAA |  |  | 150 | 99.5
GCGCAAAGAUUAUUAUGAAUAAACAUGAGGAUCACCCAUGUAUAGGAUAUCGACUCGAAUAGAGUCGAGAAGGAUACAUAGCGC | 22.5 | 97.1 |  | 
AAUUAUAUACAGAAGGAGUUAAAAGGAGUAUUACUAGGAUAUGUUCACAUGAGGAUCACCCAUGUCAUAUUGGGAUUUAUUUUU | 27.2 | 25.7 |  | 
GGGUACAUCGGAGGAUAUCAUGUAAAUACAUGAGGAUCACCCAUGUCGAUGGAGACAUCGGAGAUUGAGAAGGCCGAUGUACCC |  |  | 178 | 9.58
ACCUAGCCCAGGCCCACGGCAUCACAGGAUAUGCCGAUAACAUGAGGAUCACCCAUGUCAACUCCGCAGAAGGGUGAUAUCGUG |  |  | 89.2 | 13.5
GGACGGUUAGUCAGGAUAUGCUCUACCUCGGUAGAGCAGAAGGGACAUGAGGAUCACCCAUGUGAUAACUGUUC | 27.4 | 34.8 |  | 
AGCUACGUUUCGUAGCAGUGUCAUCGAGAAGGCUCAGAUACAUGAGGAUCACCCAUGUUAACAUGGGAGGAUAUCGAUGAUACA |  |  | 65.3 | 8.4
UUGGACGUCGUAGGAUAUGUAGGAUAUUCCUACAUGAGGAUCACCCAUGUUGACAAGGAAGAAGGACAGAAGGACGAUGUCCAU |  |  | 5.37 | 3.37
GACUGCUGAGGAUAUACAUGAGGAUCACCCAUGUGCUUCAGCAUCGAAAGAUGCAUUGGUAGAAGGUAGUAGUC | 11.4 | 20.1 |  | 
GAAAACGGAGAGGAUAUUUGAGAUCAAAGCUCCAAAGAAGGCUCCACAUGAGGAUCACCCAUGUGGUCUUCAAU | 14.6 | 107 |  | 
AUCCUACAUGAGGAUCACCCAUGUGACGCCUCAAUAGGAUAUGCGUGUGCCUUGGCGCAUGCAGAAGGAUUGAAGC |  |  | 285 | 48.1
AAGAAAGAAACAUAGGAUAUCAAGAAUAUAACAUGAGGAUCACCCAUGUAAAUACGAAAGUAUAAUGAGAAGGAUGGAUGAUCUUC |  |  | 93.7 | 89
GUGGUCAGACAUGAGGAUCACCCAUGUGGAAUAAAUAAGGGAGAGGAUAUAUAAUAUAGGAUAUAAUAGAAGGCUCGGUUGGUG |  |  | 82.5 | 111
CUCGUGUCGGAGGAUAUCCAGCGCGAAAAUAAAGGAGAAGGCCGCACAUGAGGAUCACCCAUGUAACAUGGUCC | 56.2 | 76.4 |  | 

Sequence | apparent Kd [1] [nM] | apparent Kd [2] [nM] | apparent Kd [3] [nM] | apparent Kd [4] [nM]
GACUGCCGAGGAUAUACAUGAGGAUCACCCAUGUGCUUCAGCAUUUUUUGAUGCAUGGGUAGAAGGCGGUAGUU | 453 | 326 |  | 
CCUCUACAUGAGGAUCACCCAUGUGAGGAUAUAAGAUUGCGGAUUCCGCACUACGGUCUUAGAAGGCGCGUGGA | 19 | 38.1 |  | 
CGGCCGGGUCGAGGAUAUAAGUCUAGGACAUGAGGAUCACCCAUGUAUGUCUUAGAAGGCGACCCGGCCAGCCUGUUACAGGCA |  |  | 31.7 | 7.21
GUGCGUGGCUAGGAUAUUGUGGAGUUUAGUCAGCGAGAAGGUGCCACAUGAGGAUCACCCAUGUGGUGUUGCUC | 19.8 | 21.7 |  | 
GGAUUUCCUGAGGAUAUUGUAUCACCUGAUUGAUAAGAAGGCAGAACAUGAGGAUCACCCAUGUGGGUACUCGG | 134 | 135 |  | 
CCCUCACAUGAGGAUCACCCAUGUCAGGAUAUCUCACAUCGGCCUUAGGCCGAUGUCUAGAGAAGGGACGUAUC | 22.1 | 29.5 |  | 
CUAUGAGGAAUAGGAUAUUCGAUCAUGAGGAUAGAAGAAGGGUUACAUGAGGAUCACCCAUGUAUGCACAUGAGGAUCCCUUAG | 235 | 226 |  | 
AGAACUGAUAGAGGAUAUGUUUUACAUGAGGAUCACCCAUGUGUACAAGGAUCAAUAUAUUUGUUACAGAAGGCUAUUAGUGAG | 11.8 | 18.7 |  | 
GGAUAGGACAGAGGAUAUACGUGCUAUAGAUACUAGCAAAAUUUCCUCACAUGAGGAUCACCCAUGUAGAAGGCUGUCCUAUCG | 16.8 | 354 |  | 
UUCGGCAGUGCAGGAUAUCUAGAGAAACACCUAAGAGAAGGGCAAACAUGAGGAUCACCCAUGUUUGGCGUGAGGUGAAGUUAG | 5.99 | 6.02 |  | 
AGAUGGCGAGGAUAUACAUGAGGAUCACCCAUGUGAGAGAAAAGAGUGAGGAAGAAAAGUAGAAGGCGCUGUCA | 80.6 | 130 |  | 
GCUGCAUAGGCAGGAUAUGCAAUAAUUCGAAUAAAAUAUAACGGAUUAACAUGAGGAUCACCCAUGUAGAAGGGCCUGUGCAGU | 5.73 | 5.49 |  | 
AUGUAGUGCGAAGGAUAUGCGACUGCCUCGGCCGCAGAAGGUCGCACAUGAGGAUCACCCAUGUGCGGUGCAAAGAGUGGUUCU | 111 | 76.3 |  | 
CGAGACCUCACAGGAUAUGCUGGACUUUGUCCAGCAGAAGGGUGAAAACAUGAGGAUCACCCAUGUAUGGUCUCCAAAUUUAAC |  |  | 175 | 12.9
AUGCUUCACACAGGAUAUACAUGAGGAUCACCCAUGUGUGGGCGGUAGCUCGAAAGAGCUACCGGGUAGAAGGGUGUGAAGCAU | 27.1 | 132 |  | 
CGACCACAUGAGGAUCACCCAUGUAAGGAUAUAUUGAAUGAGCCGGCGGCAGUAAAAGAUAGAAGGUGCGUGUA | 23.1 | 22 |  | 
UCGCGGGAGCAGAAGGGAUAGGCCUAUUGUCGUGGAGUCUAAACUUAACAUGAGGAUCACCCAUGUCAGGAUAUGCCCACGCGA | 9.89 | 10.5 |  | 
AAUAUAAAGAGCUGGCUCCAAAUAACAUGAGGAUCACCCAUGUAGGAUAUCAGCACGAUAAGUGCUGAGAAGGACAUCCAGCUC | 15 | 15.6 |  | 
UACAUGAGGAUCACCCAUGUUUUGUCGUGUAUGGUAUUUAUCUAGGAUAUCAAUUGUUUUAUUUAUGAGAAGGAGAAUAUUAAU | 39.3 | 35.8 |  | 
UUUGCAUUCCGAGGAUAUUCAUAUAAUAACUACACAUGAGGAUCACCCAUGUGGCGAUAGCCUAGGGAGAAGGCGGUUUGCUUU |  |  | 22.8 | 21.3
UUGGUUGUCGUAGGAUAUGUAGGAUAUUCCUACAUGAGGAUCACCCAUGUUCGCAUGGAAGAAGGACAGAAGGACGAUGACCAA |  |  | 1080 | 10.4
